Results published in ChEMBL document CHEMBL1154819, “Synthesis and antiviral activity of boranophosphonate isosteres of AZT and d4T monophosphates” (Eur J Med Chem, 2010).
The source made the active and inactive calls. The calls are words filed in the database; no cut-off is given here.

Experiments:
[1] = tested on: Human immunodeficiency virus 1; assay: Antiviral activity against HIV1 3B infected in human CEM cells at 400 uM after 4 to 5 days; format: functional, organism-based; settings: CCRF-CEM
In short: (§1)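 CEM cells (4.5×10^5/ml) were infected at 100 CCID50 per ml, mixed 1:1 with compound dilutions and incubated at 37 °C. Giant-cell formation was scored microscopically after 4–5 days. EC50 is the concentration preventing syncytium formation by 50%.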

[2] = tested on: Human immunodeficiency virus 2; assay: Antiviral activity against HIV2 ROD infected in human CEM cells at 400 uM after 4 to 5 days; format: functional, organism-based; settings: ISOLATE ROD, CCRF-CEM; in short: as §1
Punta Toro virus = assay: Antiviral activity against Punta Toro virus infected in african green monkey Vero cells assessed as inhibition of virus-induced cytopathic effect up to 200 uM after 3 days; format: functional, organism-based
In short: (§2)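 Confluent cell monolayers in MEM with 10% FCS, 2 mM L-glutamine and 0.075% bicarbonate were inoculated with 100 times the 50% cell culture infective dose. Compounds were added after 1–2 h of virus adsorption. Cytopathic effect was scored microscopically at about 3 days as a percentage of untreated controls, and EC50 was read from graphical plots.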

HEL = assay: Cytotoxicity against human HEL cells up to 200 uM after 3 days by MTS assay; format: cell-based; settings: 72 h
Sindbis virus = assay: Antiviral activity against […] virus infected in african green monkey Vero cells assessed as inhibition of virus-induced cytopathic effect up to 200 uM after 3 days; format: functional, organism-based; in short: as §2
[3] = tested on: Human immunodeficiency virus 1; assay: Antiviral activity against HIV1 NL4-3 infected in MAGI-CCR5 cells at 400 uM after 2 days; format: functional, organism-based
In short: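 HIV-1 NL4.3 stock came from 293T cells transfected with the molecular clone and was titred by p24. MAGI-CCR5 cells (10^4 cells, integrated HIV promoter–LacZ reporter, in DMEM with 10% FBS) were pretreated for 4 h with 0–400 µM compound. They were then spinoculated with 100 ng CAp24 and grown with compound. After 2 days, cells were stained for β-galactosidase and blue cells counted; EC50 is a 50% drop in blue cells.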

Human alphaherpesvirus 1 = assay: Antiviral activity against HSV1 infected in human HEL cells assessed as inhibition of virus-induced cytopathic effect up to 200 uM after 3 days; format: functional, organism-based; in short: as §2
[4] = tested on: Mammalian orthoreovirus 1; assay: Antiviral activity against Reovirus 1 infected in african green monkey Vero cells assessed as inhibition of virus-induced cytopathic effect up to 200 uM after 3 days; format: functional, organism-based; in short: as §2
[5] = tested on: Vesicular stomatitis virus; assay: Antiviral activity against VSV infected in human HEL cells assessed as inhibition of virus-induced cytopathic effect up to 200 uM after 3 days; format: functional, organism-based
Vaccinia virus = assay: Antiviral activity against Vaccinia virus infected in human HEL cells assessed as inhibition of virus-induced cytopathic effect up to 200 uM after 3 days; format: functional, organism-based; settings: Orthopoxvirus vaccinia
Human respirovirus 3 = assay: Antiviral activity against Parainfluenza virus 3 infected in african green monkey Vero cells assessed as inhibition of virus-induced cytopathic effect up to 200 uM after 3 days; format: functional, organism-based; in short: as §2
[6] = Cytotoxicity against human HuH5.2 cells up to 200 uM after 3 days by MTS assay; format: cell-based; settings: huh-5-2, 72 h
In short: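 Parallel Huh-5-2 cultures were seeded at 7000 cells/well and treated like the replicon assay without luciferase reagents. Proliferation was measured 3 days after compound addition by MTS bioreduction to formazan, read in a plate reader.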

CCRF-CEM [7] = assay: Cytotoxicity against human CEM cells at 400 uM after 3 days by MTS assay; format: cell-based; settings: 72 h
[8] = tested on: Respiratory syncytial virus; assay: Antiviral activity against RSV infected in human HeLa cells assessed as inhibition of virus-induced cytopathic effect up to 200 uM after 3 days; format: functional, organism-based; in short: as §2
Hepatitis C virus = assay: Antiviral activity against HCV 1b infected in Huh-5-2 cells assessed as inhibition of subgenomic replication; format: functional, organism-based; settings: Hepacivirus hominis, genotype 1b
In short: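 Huh-5-2 cells carry an HCV genotype 1b subgenomic replicon (I389luc-ubi-neo/NS3-3'/5.1) with a firefly luciferase fusion. They were seeded at 7000 cells/well without G418 and allowed to adhere for 24 h. Five 5-fold dilutions starting at 100 µM were then added for 72 h at 37 °C. Luciferase signal was expressed as % of untreated cultures to give EC50. Interferon alfa 2a (500 IU) served as positive control.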

[9] = Chemical stability in PBS of pH 7.3 by HPLC; format: physicochemical; settings: buffer
In short: (§3)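 Compound at an initial 0.1 mM was incubated at 37 °C in buffer at pH 1.2, 7.3 or 11.5. Timed aliquots were frozen at −80 °C and analysed directly by on-line precolumn-cleaning C18 HPLC (0.05 M TEAB to TEAB/CH3CN gradient). Half-lives of decomposition were calculated.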

[10] = Chemical stability in PBS of pH 1.2 by HPLC; format: physicochemical; settings: buffer; in short: as §3
Vero = assay: Cytotoxicity against african green monkey Vero cells up to 200 uM after 3 days by MTS assay; format: cell-based; settings: chlorocebus sabaeus, 72 h
[11] = Chemical stability in culture media by HPLC; format: physicochemical
In short: (§4)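 Compound at an initial 0.1 mM was incubated at 37 °C in RPMI 1640 containing 10% heat-inactivated fetal calf serum. Aliquots were frozen at −80 °C and analysed by on-line precolumn-cleaning reversed-phase C18 HPLC with a TEAB/acetonitrile gradient. Decomposition half-lives were calculated.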

Human alphaherpesvirus 2 = assay: Antiviral activity against HSV2 infected in human HEL cells assessed as inhibition of virus-induced cytopathic effect up to 200 uM after 3 days; format: functional, organism-based; in short: as §2
[12] = Cytotoxicity against human MAGI-CCR5 cells at 400 uM; format: cell-based; settings: magi-ccr5, 400 µM
In short: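 MAGI-CCR5 cells were exposed to 0–400 µM compound. CC50 is the concentration inhibiting cell proliferation by 50%.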

HeLa = assay: Cytotoxicity against human HeLa cells up to 200 uM after 3 days by MTS assay; format: cell-based; settings: 72 h
[13] = Chemical stability in PBS of pH 11.5 by HPLC; format: physicochemical; settings: buffer; in short: as §3
Coxsackievirus B4 = assay: Antiviral activity against Coxsackievirus B4 virus infected in human HeLa cells assessed as inhibition of virus-induced cytopathic effect up to 200 uM after 3 days; format: functional, organism-based; in short: as §2
CCRF-CEM [14] = assay: Stability in human CEM cells by HPLC; format: ADME, cell-based
In short: (§5)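 CEM-SS cells were washed in PBS, resuspended at 30×10^6 cells/mL in 10 mM Tris–HCl, 140 mM KCl (pH 7.4), sonicated and clarified at 10,000 g. Compound (0.1 mM initial) was incubated in the extract at 37 °C. Aliquots were frozen at −80 °C and analysed by on-line cleaning C18 HPLC to derive half-life.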

[15] = Chemical stability assessed as half life of degradation in culture media by HPLC; format: physicochemical; in short: as §4
[16] = Chemical stability assessed as half life of degradation in PBS of pH 1.2 by HPLC; format: physicochemical
In short: (§6)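 Compound at 0.1 mM initial concentration in buffer, incubated at 37 °C. Aliquots were taken at set times, frozen at −80 °C, then analysed by on-line cleaning-precolumn reversed-phase HPLC (C18, TEAB/acetonitrile gradient). Decomposition half-life was calculated, with products identified by co-injection with authentic samples.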

[17] = Stability in human CEM cells assessed as half life of degradation by HPLC; format: ADME, cell-based; settings: CEM (CCRF-CEM) cells; in short: as §5
[18] = Chemical stability assessed as half life of degradation in PBS of pH 7.3 by HPLC; format: physicochemical; in short: as §6
[19] = Chemical stability assessed as half life of degradation in PBS of pH 11.5 by HPLC; format: physicochemical; in short: as §6

SMILES | Activity [1] | Activity [2] | Activity (Punta Toro virus) | Activity (HEL) | Activity (Sindbis virus) | Activity [3] | Activity (Human alphaherpesvirus 1) | Activity [4] | Activity [5] | Activity (Vaccinia virus) | Activity (Human respirovirus 3) | Activity [6] | Activity (CCRF-CEM [7]) | Activity [8] | Activity (Hepatitis C virus) | Activity (Vero) | Activity (Human alphaherpesvirus 2) | Activity [12] | Activity (HeLa) | Activity (Coxsackievirus B4) | further results
Cc1cn([C@H]2C[C@H](N=[N+]=[N-])[C@@H](CC[PH](=O)O)O2)c(=O)[nH]c1=O | inactive | inactive | inactive | Non-toxic | inactive | inactive | inactive | inactive | inactive | inactive | inactive | Non-toxic | Non-toxic | inactive | inactive | Non-toxic | inactive | Non-toxic | Non-toxic | inactive | Stability [9]: Stable; Stability [10]: Stable; Stability [11]: Stable; Stability [13]: Stable; Stability (CCRF-CEM [14]): Stable
Cc1cn([C@H]2C=C[C@@H](CC[PH](=O)O)O2)c(=O)[nH]c1=O | inactive | inactive | inactive | Non-toxic | inactive | inactive | inactive | inactive | inactive | inactive | inactive | Non-toxic | Non-toxic | inactive | inactive | Non-toxic | inactive | Non-toxic | Non-toxic | inactive | half-life [15]: 11 h; half-life [16]: 28 h; half-life [17]: 2 h; half-life [18]: > 48 h; half-life [19]: > 48 h
BP(=O)(O)CC[C@H]1O[C@@H](n2cc(C)c(=O)[nH]c2=O)C[C@@H]1N=[N+]=[N-] | inactive | inactive | inactive | Non-toxic | inactive | inactive | inactive | inactive | inactive | inactive | inactive | Non-toxic | Non-toxic | inactive | inactive | Non-toxic | inactive | Non-toxic | Non-toxic | inactive | half-life [15]: 3.1 h; half-life [17]: > 48 h; Stability [9]: Stable; Stability [10]: Stable; Stability [13]: Stable
BP(=O)(O)CC[C@@H]1C=C[C@H](n2cc(C)c(=O)[nH]c2=O)O1 | inactive | inactive | inactive | Non-toxic | inactive | inactive | inactive | inactive | inactive | inactive | inactive | Non-toxic | Non-toxic | inactive | inactive | Non-toxic | inactive | Non-toxic | Non-toxic | inactive | half-life [15]: 1.6 h; half-life [16]: 16 h; half-life [17]: 3 h; half-life [18]: 22 h; half-life [19]: > 48 h
